The source made the active and inactive calls. The calls are words filed in the database; no cut-off is given here.
Experiments:
[1] = species: Homo sapiens; test: Induction of apoptosis in human Mino cells assessed as effect on BCL-2 protein expression at 12.5 nM after 2 to 24 hrs by immunoblotting analysis; assay type: functional, cell-based
Summary of the method: (§1)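 Lymphoma cell lines were cultured as the providers instruct and exposed to compound at several doses or for several times. Lysates were run on SDS-PAGE and blotted to nitrocellulose. Blots were blocked, incubated overnight with primary antibodies diluted in PBS with 5% milk and 0.1% Tween 20, then with peroxidase-conjugated secondaries, and detected by chemiluminescence on a CCD camera.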

[2] = Antiproliferative activity against human HBL2 cells assessed as growth inhibition measured after 72 hrs by calcein AM dye-based fluorescence assay; assay type: functional, cell-based; details: HBL2, 72 h
Summary of the method: (§2)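 Cells exposed in triplicate to six concentrations for 72 h; calcein AM added for 1 h, live-cell fluorescence read at 485/538 nm (ex/em). GI50 taken from dose-response curves.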

[3] = system: Mus musculus; test: Ex vivo antitumor activity against Maver1 xenografted NSG mouse assessed as down regulation of MCL-1 expression at 10 mg/kg, iv measured after 24 hrs by immunoblotting analysis; assay type: functional, organism-based
Summary of the method: (§3)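 NSG mice bearing palpable s.c. tumors received a single i.v. dose (5 or 10 mg/kg) and were euthanized after 24 h. Excised tumors were filtered through 45 µm nylon mesh, lysed and run on SDS-PAGE, transferred to nitrocellulose, probed overnight with primary antibodies in PBS with 5% milk and 0.1% Tween 20, then peroxidase secondaries, with chemiluminescent detection.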

[4] = system: Mus musculus; test: Ex vivo antitumor activity against human Mino cells xenografted NSG mouse decrease in phosphorylation of Rb at 780 residue at 5 to 10 mg/kg, iv measured after 24 hrs by immunoblotting analysis; assay type: functional, organism-based
Summary of the method: (§4)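 Female NSG mice, 8-12 weeks old, implanted s.c. with lymphoma cells. Once tumors were palpable, mice received a single tail-vein i.v. dose (5 or 10 mg/kg) of compound dissolved in PBS. Mice were euthanized 24 h later. Tumors were excised, filtered through 45 µm nylon mesh and lysed, then proteins were analysed by immunoblotting.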

[5] = system: RPMI-8226; test: Antiproliferative activity against human RPMI8226 cells assessed as growth inhibition measured after 72 hrs by calcein AM dye-based fluorescence assay; assay type: functional, cell-based; details: RPMI-8226, 72 h
[6] = system: Mus musculus; test: Ex vivo antitumor activity against Maver1 xenografted NSG mouse assessed as induction of PARP1 cleavage at 10 mg/kg, iv measured after 24 hrs by immunoblotting analysis; assay type: functional, organism-based; summary of the method: as §3
[7] = target: Cyclin-dependent kinase 1/cyclin B1 (Homo sapiens, UniProt P06493); test: Inhibition of His-tagged CDK1/Cyclin-B1 (unknown origin) expressed in baculovirus infected Sf9 insect cells using histone H1 as substrate measured in presence of [gamma-33P]ATP
Summary of the method: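 CDK/cyclin complexes tested in triplicate at minimum; IC50 values reported from those replicate determinations.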

[8] = species: Homo sapiens; test: Induction of apoptosis in human Mino cells assessed as reduction in MCL1 expression at 12.5 nM after 2 to 24 hrs by immunoblotting analysis; assay type: functional, cell-based; summary of the method: as §1
[9] = target: Cyclin-dependent kinase 9 (Homo sapiens) (UniProt P50750); test: Inhibition of CDK9 in human Mino cells assessed as decrease in phosphorylation of RNA polymerase 2 C-terminal domain at Ser 5 residue at 12.5 nM by immunoblotting analysis; assay type: cell-based; details: TDE = time-dependent effect
Summary of the method: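 MINO lymphoma cells exposed to 12.5 nM for up to 24 h (time course). Lysates separated by SDS-PAGE, transferred to nitrocellulose, probed overnight with specific primary antibodies diluted in PBS with 5% milk and 0.1% Tween 20, then peroxidase-conjugated secondaries; chemiluminescence imaged with a CCD camera.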

[10] = system: Mus musculus; test: Ex vivo antitumor activity against Maver1 xenografted NSG mouse assessed as increase in cleaved caspase9 expression at 10 mg/kg, iv measured after 24 hrs by immunoblotting analysis; assay type: functional, organism-based; summary of the method: as §3
[11] = Antiproliferative activity against human UPF7U cells assessed as growth inhibition measured after 72 hrs by calcein AM dye-based fluorescence assay; assay type: functional, cell-based; summary of the method: as §2
[12] = system: Z-138; test: Antiproliferative activity against human Z138 cells assessed as growth inhibition measured after 72 hrs by calcein AM dye-based fluorescence assay; assay type: functional, cell-based; details: Z-138, 72 h; summary of the method: as §2
[13] = system: Homo sapiens; test: Antitumor activity against human HBL2 cells xenografted in NSG mouse assessed as inhibition of tumor growth at 10 mg/kg, iv administered daily measured every day during compound dosing by caliper method
[14] = system: CCRF-CEM; test: Antiproliferative activity against human CEM cells assessed as growth inhibition measured after 72 hrs by calcein AM dye-based fluorescence assay; assay type: functional, cell-based; summary of the method: as §2
[15] = system: Mus musculus; test: Ex vivo antitumor activity against patient derived VFN-M1 cells xenografted NSG mouse assessed as effect on BCL2 expression at 10 mg/kg, iv measured after 24 hrs by immunoblotting analysis; assay type: functional, organism-based; summary of the method: as §4
[16] = species: Homo sapiens; test: Induction of apoptosis in human Mino cells assessed as induction of PARP1 cleavage at 1.5 to 12.5 nM after 24 hrs by immunoblotting analysis; assay type: functional, cell-based; summary of the method: as §1
[17] = target: Casein kinase I isoform delta (Homo sapiens, UniProt P48730); test: Inhibition of CK1delta (unknown origin) assessed as residual activity at 1 uM relative to control
Summary of the method: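 Single-concentration screen at 1 µM across a panel of 50 protein kinases sampling the human kinome; read-out is residual kinase activity (%).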

[18] = species: Homo sapiens; test: Induction of apoptosis in human Mino cells assessed as effect on BCL-xL protein expression at 12.5 nM after 2 to 24 hrs by immunoblotting analysis; assay type: functional, cell-based; summary of the method: as §1
[19] = system: Mus musculus; test: Ex vivo antitumor activity against human Mino cells xenografted NSG mouse decrease in phosphorylation of RNA polymerase 2 C-terminal domain at Ser 5 residue at 5 to 10 mg/kg, iv measured after 24 hrs by immunoblotting analysis; assay type: functional, organism-based; summary of the method: as §4
[20] = system: Mus musculus; test: Ex vivo antitumor activity against human Mino cells xenografted NSG mouse decrease in phosphorylation of Rb at […] residue at 5 to 10 mg/kg, iv measured after 24 hrs by immunoblotting analysis; assay type: functional, organism-based; summary of the method: as §4
[21] = system: Maver1; test: Antitumor activity against human Maver1 cells xenografted in NSG mouse assessed as inhibition of tumor growth at 9 mg/kg measured on day 13 by caliper method; assay type: functional, organism-based
Summary of the method: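 MAVER-1 cells implanted s.c. in NSG mice. Groups: vehicle n=6, 9 mg/kg n=8, venetoclax 20 mg/kg n=8, combination n=10. Tumors measured daily by caliper in two perpendicular dimensions. Mean volumes ±SD tracked from therapy start (day 1).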

[22] = system: SUD4; test: Antiproliferative activity against human SUDHL4 cells assessed as growth inhibition measured after 72 hrs by calcein AM dye-based fluorescence assay; assay type: functional, cell-based; details: SU-DHL-4, 72 h
[23] = system: Mus musculus; test: Ex vivo antitumor activity against human Mino cells xenografted NSG mouse decrease in phosphorylation of RNA polymerase 2 C-terminal domain at Ser 2 residue at 5 to 10 mg/kg, iv measured after 24 hrs by immunoblotting analysis; assay type: functional, organism-based; summary of the method: as §4
[24] = species: Homo sapiens; test: Induction of apoptosis in human UPF1H cells assessed as reduction in MCL1 expression at 12.5 to 100 nM after 24 hrs by immunoblot analysis; assay type: functional, cell-based; summary of the method: as §1
[25] = system: Ramos; test: Antiproliferative activity against human Ramos cells assessed as growth inhibition measured after 72 hrs by calcein AM dye-based fluorescence assay; assay type: functional, cell-based; summary of the method: as §2

Sequence of Cyclin-dependent kinase 9 (Homo sapiens) (P50750 whole entry, the tested form may be a part): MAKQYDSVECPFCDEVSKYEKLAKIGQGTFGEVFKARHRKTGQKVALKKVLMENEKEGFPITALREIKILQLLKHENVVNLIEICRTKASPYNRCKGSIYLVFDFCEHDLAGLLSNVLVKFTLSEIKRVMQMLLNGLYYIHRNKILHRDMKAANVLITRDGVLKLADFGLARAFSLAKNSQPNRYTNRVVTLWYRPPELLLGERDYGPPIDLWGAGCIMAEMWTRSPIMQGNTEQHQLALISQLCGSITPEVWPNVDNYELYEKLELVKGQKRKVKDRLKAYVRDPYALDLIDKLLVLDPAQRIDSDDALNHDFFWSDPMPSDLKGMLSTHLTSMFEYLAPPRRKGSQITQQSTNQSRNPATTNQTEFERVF
Sequence of Cyclin-dependent kinase 1/cyclin B1 (P06493 whole entry): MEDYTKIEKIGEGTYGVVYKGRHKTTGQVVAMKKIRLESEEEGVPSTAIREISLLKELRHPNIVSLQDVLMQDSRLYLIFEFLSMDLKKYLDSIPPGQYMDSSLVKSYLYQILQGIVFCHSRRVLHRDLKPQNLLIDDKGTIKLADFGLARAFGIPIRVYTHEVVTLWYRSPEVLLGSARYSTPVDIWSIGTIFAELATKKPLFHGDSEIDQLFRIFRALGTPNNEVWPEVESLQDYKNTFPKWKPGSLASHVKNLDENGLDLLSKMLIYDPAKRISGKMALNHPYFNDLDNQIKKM
Sequence of Cyclin-dependent kinase 1/cyclin B1 (P14635 whole entry, further chain): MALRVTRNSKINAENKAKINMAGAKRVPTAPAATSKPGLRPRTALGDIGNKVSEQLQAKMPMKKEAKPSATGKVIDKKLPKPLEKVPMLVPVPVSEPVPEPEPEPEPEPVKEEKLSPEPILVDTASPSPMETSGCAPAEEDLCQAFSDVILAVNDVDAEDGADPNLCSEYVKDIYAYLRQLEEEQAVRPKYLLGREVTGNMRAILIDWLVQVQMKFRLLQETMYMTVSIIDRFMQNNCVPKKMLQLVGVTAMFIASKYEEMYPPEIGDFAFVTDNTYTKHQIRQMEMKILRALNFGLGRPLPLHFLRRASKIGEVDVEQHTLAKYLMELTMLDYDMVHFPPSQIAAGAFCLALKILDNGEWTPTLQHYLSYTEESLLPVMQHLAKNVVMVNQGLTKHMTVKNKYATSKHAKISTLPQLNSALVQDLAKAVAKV
Sequence of Casein kinase I isoform delta (P48730 whole entry, looked up, canonical isoform): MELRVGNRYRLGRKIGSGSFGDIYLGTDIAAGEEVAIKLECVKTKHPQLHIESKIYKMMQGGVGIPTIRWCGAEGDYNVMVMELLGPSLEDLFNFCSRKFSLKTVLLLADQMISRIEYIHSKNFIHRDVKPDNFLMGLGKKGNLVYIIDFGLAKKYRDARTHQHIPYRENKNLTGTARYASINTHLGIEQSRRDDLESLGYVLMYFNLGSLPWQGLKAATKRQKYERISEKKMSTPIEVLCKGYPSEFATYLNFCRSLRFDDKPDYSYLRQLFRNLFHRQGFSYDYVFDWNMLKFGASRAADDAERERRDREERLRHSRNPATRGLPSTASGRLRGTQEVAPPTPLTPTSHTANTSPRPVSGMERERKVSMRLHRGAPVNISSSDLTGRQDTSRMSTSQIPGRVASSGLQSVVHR

GI50 [5]: 21.6 nM
IC50 [7]: 90 nM
inhibition [9]: Tde
GI50 [14]: 33 nM
IC50 [14]: 33 nM
Activity [17]: 11%
GI50 [25]: 44 nM
IC50 [25]: 44 nM
SMILES: CC(C)c1n[nH]c2c(NCc3ccc(-c4ccccn4)cc3)nc(SCCN)nc12
Activity [1]: inactive
GI50 [2]: 43 nM
IC50 [2]: 43 nM
Activity [3]: Active
Activity [4]: Active
Activity [6]: Active
Activity [8]: Active
Activity [10]: Active
GI50 [11]: 12 nM
IC50 [11]: 12 nM
GI50 [12]: 13 nM
IC50 [12]: 13 nM
TGI [13]: Active
Activity [15]: inactive
Activity [16]: Active
Activity [18]: inactive
Activity [19]: Active
Activity [20]: Active
TGI [21]: Active
GI50 [22]: 15 nM
Activity [23]: Active
Activity [24]: Active
